The text below walks through data of ChEMBL document CHEMBL1153949, “Design, synthesis, and structure-activity relationship of substrate competitive, selective, and in vivo active triazole and thiadiazole inhibitors of the c-Jun N-terminal kinase” (J Med Chem, 2009).

Series [1] in a line: Displacement of biotin-labeled pep-JIP11 from JNK at 100 uM by DELFIA assay. The procedure, abridged:
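GST-JNK added at 10 nM final with Eu-anti-GST antibody (1.9 nM) and compound in DMSO. Incubated 1 hr at 0 °C, washed 5 times, enhancement solution added, and Eu fluorescence read after 10 min (ex 340, em 615 nm). Controls: unlabeled peptide and no-compound blanks.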

Series [2] has as its target RAC-alpha serine/threonine-protein kinase (Homo sapiens) (UniProt P31749). The experiment in a line: Inhibition of AKT1 at 100 uM.
Series [3] is described as follows: Inhibition of lethal factor.
The target of series [4] is Mitogen-activated protein kinase 14 (Homo sapiens, UniProt Q16539). Description: Inhibition of p38alpha.
In another series the target is Furin (Homo sapiens, UniProt P09958). Description: Inhibition of furin.
Series [5] is described as follows: Inhibition of JNK at 100 uM by time-resolved FRET assay. A digest of the protocol:
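LanthaScreen TR-FRET kinase assay. JNK 35 ng/mL with ATF2 substrate 400 nM and ATP 200 μM in 50 mM HEPES pH 7.5, 10 mM MgCl2, 1 mM EGTA, 0.01% Brij-35, with compound. Reaction ran 1 hr at room temperature. Terbium-labeled antibody plus EDTA added, incubated another hour, and read as the 520/495 nm emission ratio.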

A short description of series [6]: Displacement of biotin-labeled pep-JIP11 from JNK by DELFIA assay.
Series [7] in a line: Selectivity for JNK over p38 alpha.
Series [8] is described as follows: Inhibition of TNF-alpha-stimulated JNK phosphorylation expressed in HeLa cells by time-resolved FRET assay. The class given is cell-based. A digest of the protocol: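 HeLa cells stably expressing GFP-c-Jun(1–79), seeded at 10000/well in phenol red-free Opti-MEM with 1% charcoal/dextran-treated FBS, incubated overnight. Compound pretreatment 60 min, then TNF-α 2 ng/ml for 30 min. Cells lysed in buffer containing 2 nM Tb-anti-phospho-c-Jun (Ser73) antibody and equilibrated 1 hr at room temperature. TR-FRET read at 520/490 nm; EC50 taken from the concentration series.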

For the next series, the system named is Mus musculus. The experiment in a line: Enhancement of insulin insensitivity in BKS.Cg-+Lepr'db/-+Lepr'db/OlaHsd db/db mouse model assessed as reduction in blood glucose levels at 25 mg/kg, ip administered 30 mins before insulin injection. The class given is functional, organism-based. Set-up: dose 25 mg/kg. The procedure, abridged: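 Male db/db mice, 11 weeks old, randomized by blood glucose and fasted 6 h. Compound given at 25 mg/kg i.p., then bovine insulin 0.75 mg/kg i.p. 30 min later. Blood glucose read from tail snips with a hand-held meter at set time points; food returned at 3 h. n=6; means ± S.D.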

Series [9] in a line: Metabolic stability in rat liver microsomes at 4 uM. The class given is ADME, Microsome. In general terms: Microsomes from liver hold many membrane-bound enzymes, among them those of drug oxidation.

Calls of active or inactive are those of the source. The rule behind the calls is not given here. A value given as a limit tells only on which side of the number the result lay.

Furin, sequence (P09958 whole entry): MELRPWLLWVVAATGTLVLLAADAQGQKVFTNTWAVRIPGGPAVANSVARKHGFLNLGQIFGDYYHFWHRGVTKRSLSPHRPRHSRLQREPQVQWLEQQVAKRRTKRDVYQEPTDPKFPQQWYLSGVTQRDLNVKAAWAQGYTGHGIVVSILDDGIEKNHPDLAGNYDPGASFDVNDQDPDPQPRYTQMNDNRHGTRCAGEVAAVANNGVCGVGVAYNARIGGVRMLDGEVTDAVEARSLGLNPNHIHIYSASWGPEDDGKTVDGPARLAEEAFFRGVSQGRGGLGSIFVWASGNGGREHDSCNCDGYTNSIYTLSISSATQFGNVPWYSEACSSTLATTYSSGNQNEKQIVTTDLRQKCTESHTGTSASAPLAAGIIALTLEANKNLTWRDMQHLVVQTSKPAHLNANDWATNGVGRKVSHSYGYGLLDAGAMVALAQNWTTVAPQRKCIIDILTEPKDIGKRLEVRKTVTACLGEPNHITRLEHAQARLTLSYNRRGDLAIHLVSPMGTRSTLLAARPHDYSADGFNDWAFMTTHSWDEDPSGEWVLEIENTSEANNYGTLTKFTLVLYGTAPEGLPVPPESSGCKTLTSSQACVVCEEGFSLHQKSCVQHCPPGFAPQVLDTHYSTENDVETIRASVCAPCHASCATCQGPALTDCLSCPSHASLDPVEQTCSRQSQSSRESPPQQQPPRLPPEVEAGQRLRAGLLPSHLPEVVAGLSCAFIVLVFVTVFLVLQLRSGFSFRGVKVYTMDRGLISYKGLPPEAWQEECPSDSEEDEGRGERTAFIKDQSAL
RAC-alpha serine/threonine-protein kinase (Homo sapiens), sequence (P31749 whole entry): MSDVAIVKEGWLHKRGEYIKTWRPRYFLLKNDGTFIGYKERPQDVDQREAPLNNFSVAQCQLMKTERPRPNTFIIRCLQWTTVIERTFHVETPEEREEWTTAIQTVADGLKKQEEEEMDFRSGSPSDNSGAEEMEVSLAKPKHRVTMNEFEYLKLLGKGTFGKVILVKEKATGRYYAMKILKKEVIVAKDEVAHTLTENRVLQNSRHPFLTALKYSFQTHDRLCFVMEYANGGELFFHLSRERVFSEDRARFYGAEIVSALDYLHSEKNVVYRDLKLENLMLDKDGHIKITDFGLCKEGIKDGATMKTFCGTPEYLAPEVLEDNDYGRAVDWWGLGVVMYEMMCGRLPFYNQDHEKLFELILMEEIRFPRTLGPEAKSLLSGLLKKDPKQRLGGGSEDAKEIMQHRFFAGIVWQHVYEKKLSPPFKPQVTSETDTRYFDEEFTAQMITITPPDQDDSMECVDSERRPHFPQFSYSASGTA
Mitogen-activated protein kinase 14, sequence (Q16539 whole entry): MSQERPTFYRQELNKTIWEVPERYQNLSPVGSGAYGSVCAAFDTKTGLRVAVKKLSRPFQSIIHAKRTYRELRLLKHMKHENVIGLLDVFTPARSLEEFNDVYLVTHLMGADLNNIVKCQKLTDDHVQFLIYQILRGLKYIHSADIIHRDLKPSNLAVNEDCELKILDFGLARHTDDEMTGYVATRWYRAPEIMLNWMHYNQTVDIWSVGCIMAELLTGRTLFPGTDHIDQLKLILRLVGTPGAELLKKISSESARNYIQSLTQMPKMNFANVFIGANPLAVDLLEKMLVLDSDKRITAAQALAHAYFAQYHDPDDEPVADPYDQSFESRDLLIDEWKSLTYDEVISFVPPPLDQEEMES

As for `COc1ccc(CSc2nnc(SCc3ccc(OC)cc3)s2)cc1`, the inhibition (in general, the drop in the measured response relative to a control, in per cent) in series [1] was “inactive”.

Consider `O=[N+]([O-])c1ccc(-n2c(O)nnc2Sc2ncc([N+](=O)[O-])s2)cc1`, for which, in [2], the inhibition is 20%. Further, the IC50 (in general, the concentration at which inhibition is half-maximal) in series [3] is greater than 100 µM.

On to `Cn1cccc1-c1nnc(Sc2ncc([N+](=O)[O-])s2)n1-c1ccc(Cl)cc1Cl`, for which the IC50 in series [4] is greater than 100 µM; against Furin it was greater than 50 µM; in [3], greater than 100 µM. This molecule also gave an inhibition in [2] of 14%.

On to `O=[N+]([O-])c1ccc(Sc2nnc(O)n2-c2ccccc2)s1`, for which the inhibition in series [1] came out at 55%; in series [5], 22%.

Consider `Nc1nnc(SCc2ccc(F)cc2)s1`, for which the IC50 in series [6] was greater than 1 µM.

Consider `CCCCSc1nnc(O)n1-c1ccccc1`, for which the inhibition result in series [1] is “inactive”. For the same molecule, the inhibition in series [5] was 25%.

`O=[N+]([O-])c1ccc(CSc2nnc(SCc3ccc([N+](=O)[O-])cc3)s2)cc1`: in series [1], the inhibition entry is “inactive”.

`O=[N+]([O-])c1cnc(Sc2nnc(O)n2-c2ccc3c(c2)OCCO3)s1` displayed an IC50 in series [6] of 0.108 µM.

Consider `O=[N+]([O-])c1cccc(CSc2nnc(SCc3cccc([N+](=O)[O-])c3)s2)c1`, for which the inhibition result in [1] was “inactive”.

Take `O=c1[nH]nc(Sc2ncc([N+](=O)[O-])s2)n1-c1ccc([N+](=O)[O-])cc1`: the IC50 is greater than 100 µM in series [4] and greater than 50 µM at Furin.

Take `Fc1ccc(CSc2nnc(SCc3ccc(F)cc3)s2)cc1`: the inhibition entry in series [1] is “inactive”.

As for `Oc1nnc(SCc2ccccc2)n1-c1ccc2c(c1)OCCO2`, in series [1], the inhibition result was “inactive”. Further, in series [5], the inhibition is 2%.

On to `CCSc1nnc(O)n1-c1ccccc1`, for which, in series [1], the inhibition result is “inactive”. For the same molecule, the inhibition in series [5] came to 16%.

In turn, `O=[N+]([O-])c1cnc(Sc2nnc(O)n2-c2ccc(F)c(F)c2)s1` displayed an inhibition in series [1] of 73%.

As for `O=[N+]([O-])c1cnc(Sc2nnc(Sc3ncc([N+](=O)[O-])s3)s2)s1`, the IC50 was greater than 100 µM in series [4], greater than 50 µM on Furin and greater than 100 µM in series [3]. The same molecule registered an inhibition in series [2] of 27%.

`O=C(Nc1nnc(Sc2ncc([N+](=O)[O-])s2)s1)c1ccc(F)cc1`: the inhibition entry in series [1] is “inactive”.

In the case of `Nc1nnc(Sc2ncc([N+](=O)[O-])s2)s1`, in series [7], the Ratio IC50 was found to be 142. Also, in series [6], the Activity entry is “Dose-dependent effect”. For the same molecule, the IC50 is greater than 100 µM in [4], greater than 50 µM against Furin and greater than 100 µM in series [3]. The same molecule came in with an inhibition in series [2] of 11%. In addition, the response in [8] was half-maximal at 6.23 µM (EC50). In addition, the result in the series on Mus musculus was Active. Further, in [9], the half-life (usually how long it takes for the measured level to halve) at 4 µM came out at 27 min.

For `c1ccc(CSc2nnc(SCc3ccccc3)s2)cc1`, the inhibition result in series [1] was “inactive”.
